In ChEMBL document CHEMBL4308847, “Discovery, Structure-Activity Relationship, and Biological Characterization of a Novel Series of 6-((1 H-Pyrazolo[4,3- b]pyridin-3-yl)amino)-benzo[ d]isothiazole-3-carboxamides as Positive Allosteric Modulators of the Metabotropic Glutamate Receptor 4 (mGlu4)” (J Med Chem, 2018):

What was measured:
[1] = target: T1, Metabotropic glutamate receptor 4 (Homo sapiens, UniProt Q14833); experiment: (§1) Positive allosteric modulation of human mGlu4 receptor expressed in CHO cells co-expressing Gqi5 assessed as increase in glutamate-induced calcium mobilization preincubated for 142 secs followed by EC20 glutamate addition and subsequent EC80 glutamate addition after 147 secs by Fluo-4-AM dye based fluorescence assay; type: functional, cell-based
T1 sequence (Q14833 whole entry): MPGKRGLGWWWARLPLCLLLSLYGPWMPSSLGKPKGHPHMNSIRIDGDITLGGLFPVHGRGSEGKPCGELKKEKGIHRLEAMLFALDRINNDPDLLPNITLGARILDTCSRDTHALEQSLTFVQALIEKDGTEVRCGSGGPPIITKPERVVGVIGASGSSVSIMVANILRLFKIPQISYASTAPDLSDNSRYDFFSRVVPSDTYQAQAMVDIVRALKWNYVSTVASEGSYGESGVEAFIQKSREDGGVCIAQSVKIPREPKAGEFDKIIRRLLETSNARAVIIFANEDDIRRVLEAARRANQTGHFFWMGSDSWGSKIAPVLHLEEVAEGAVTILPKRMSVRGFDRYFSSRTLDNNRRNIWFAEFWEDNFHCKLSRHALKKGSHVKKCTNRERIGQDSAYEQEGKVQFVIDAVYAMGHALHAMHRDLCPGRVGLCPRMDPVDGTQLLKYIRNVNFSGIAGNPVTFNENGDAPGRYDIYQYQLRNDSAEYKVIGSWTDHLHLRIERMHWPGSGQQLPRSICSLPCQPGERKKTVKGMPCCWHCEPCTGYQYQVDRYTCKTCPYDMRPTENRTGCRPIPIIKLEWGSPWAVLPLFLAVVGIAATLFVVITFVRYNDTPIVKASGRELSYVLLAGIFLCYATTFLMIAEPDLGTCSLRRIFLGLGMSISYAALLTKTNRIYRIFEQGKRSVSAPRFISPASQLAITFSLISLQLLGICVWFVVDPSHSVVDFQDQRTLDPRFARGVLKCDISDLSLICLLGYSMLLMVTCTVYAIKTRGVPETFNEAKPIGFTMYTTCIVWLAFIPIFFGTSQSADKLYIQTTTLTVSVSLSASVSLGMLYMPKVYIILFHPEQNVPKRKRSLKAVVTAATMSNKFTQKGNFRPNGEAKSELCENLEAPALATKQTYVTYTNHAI
Summary of the method: (§2)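 CHO cells expressing human mGlu4 and Gqi5, plated at 30,000 cells/well and grown overnight at 37 °C, 5% CO2. Cells were loaded with 1 μM Fluo-4 AM for 45 min at 37 °C in HBSS/20 mM HEPES/2.5 mM probenecid. Compounds were run as 10-point, 1:3 dilution series. After 142 s, EC20 glutamate was added; 147 s later, EC80 glutamate. Fluorescence was normalized to the maximal glutamate response. EC50 and %Glu Max were fitted by four-parameter logistic, with maximum normalized to PHCCC.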

[2] = target: T1, Metabotropic glutamate receptor 4; experiment: as §1, with “measured” for “subsequent EC80 glutamate addition”, “assay relative to control” for “assay”; type: functional, cell-based; summary of the method: as §2
[3] = Intrinsic clearance in human liver microsomes at 1 uM preincubated for 5 mins followed by NADPH addition measured up to 45 mins by LC-MS/MS analysis; type: ADME, Microsome; conditions: read-out: CLH
Summary of the method: (§3)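 Intrinsic and predicted hepatic clearance derived from liver microsome incubations.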

[4] = Intrinsic clearance in rat liver microsomes at 1 uM preincubated for 5 mins followed by NADPH addition measured up to 45 mins by LC-MS/MS analysis; type: ADME, Microsome; conditions: read-out: CLH; summary of the method: as §3
[5] = Fraction unbound in human plasma after 4 hrs by equilibrium dialysis method; type: ADME, cell-free
[6] = Fraction unbound in rat plasma after 4 hrs by equilibrium dialysis method; type: ADME, cell-free
[7] = target: T2, Cytochrome P450 1A2 (Homo sapiens, UniProt P05177); experiment: Inhibition of CYP1A2 in human liver microsomes using phenacetin as substrate preincubated for 15 mins followed by substrate addition and measured after 8 mins by LC-MS/MS analysis; type: ADME
T2 sequence (P05177 whole entry): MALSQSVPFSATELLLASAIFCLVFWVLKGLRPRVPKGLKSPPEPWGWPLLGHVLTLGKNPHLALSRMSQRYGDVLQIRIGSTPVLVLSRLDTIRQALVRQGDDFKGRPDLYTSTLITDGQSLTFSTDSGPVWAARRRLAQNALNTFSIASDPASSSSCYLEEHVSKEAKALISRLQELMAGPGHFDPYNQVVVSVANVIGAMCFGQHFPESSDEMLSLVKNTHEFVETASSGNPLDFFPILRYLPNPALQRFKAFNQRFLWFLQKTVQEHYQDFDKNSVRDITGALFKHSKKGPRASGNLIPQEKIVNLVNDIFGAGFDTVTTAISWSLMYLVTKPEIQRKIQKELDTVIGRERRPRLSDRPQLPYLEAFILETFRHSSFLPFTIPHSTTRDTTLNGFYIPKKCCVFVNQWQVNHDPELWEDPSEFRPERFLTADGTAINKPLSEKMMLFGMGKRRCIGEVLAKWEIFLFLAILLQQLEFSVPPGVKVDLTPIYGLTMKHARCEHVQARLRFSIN
Summary of the method: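 IC50 for CYP1A2 inhibition determined in human liver microsomes using specific probe substrate-metabolite pairs.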

[8] = target: Metabotropic glutamate receptor 4 (Rattus norvegicus, UniProt P31423); experiment: (§4) Positive allosteric modulation of rat mGlu4 receptor expressed in HEK cells co-expressing GIRK1/2 assessed as increase in glutamate-induced thallium flux preincubated for 140 secs followed by glutamate addition and measured after 2.5 mins by FluoZin-2-AM dye based fluorescence assay; type: cell-based
Metabotropic glutamate receptor 4 (Rattus norvegicus, UniProt P31423), sequence (P31423 whole entry): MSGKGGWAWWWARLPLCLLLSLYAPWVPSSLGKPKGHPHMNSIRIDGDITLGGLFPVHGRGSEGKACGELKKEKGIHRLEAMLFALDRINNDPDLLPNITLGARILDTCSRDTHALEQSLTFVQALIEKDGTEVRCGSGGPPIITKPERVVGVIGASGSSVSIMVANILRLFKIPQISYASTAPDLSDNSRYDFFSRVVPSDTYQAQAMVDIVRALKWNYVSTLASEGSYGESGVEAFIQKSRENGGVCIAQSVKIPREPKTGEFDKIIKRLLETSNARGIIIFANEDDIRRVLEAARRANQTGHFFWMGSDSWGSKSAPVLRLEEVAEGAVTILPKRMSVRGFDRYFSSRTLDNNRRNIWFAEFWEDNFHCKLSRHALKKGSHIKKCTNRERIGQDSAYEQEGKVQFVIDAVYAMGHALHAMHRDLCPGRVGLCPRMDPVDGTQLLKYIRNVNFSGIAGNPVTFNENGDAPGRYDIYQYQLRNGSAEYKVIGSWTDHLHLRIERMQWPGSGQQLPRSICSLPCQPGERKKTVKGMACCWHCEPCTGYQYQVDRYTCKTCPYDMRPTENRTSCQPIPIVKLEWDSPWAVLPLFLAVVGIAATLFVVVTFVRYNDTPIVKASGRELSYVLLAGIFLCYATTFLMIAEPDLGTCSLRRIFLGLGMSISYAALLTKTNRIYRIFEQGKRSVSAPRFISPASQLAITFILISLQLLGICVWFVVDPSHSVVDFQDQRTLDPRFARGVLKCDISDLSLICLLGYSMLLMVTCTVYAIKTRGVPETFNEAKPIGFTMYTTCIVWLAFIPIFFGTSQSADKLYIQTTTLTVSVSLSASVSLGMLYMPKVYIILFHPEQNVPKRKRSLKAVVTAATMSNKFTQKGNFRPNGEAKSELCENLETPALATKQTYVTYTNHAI
Summary of the method: (§5)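 HEK cells co-expressing rat mGlu4 and GIRK1/2 were loaded for 1 h at room temperature with FluoZin-2 AM (330 nM final) in HBSS/20 mM HEPES pH 7.4. Compound was incubated 140 s, then thallium buffer with or without agonist was added. Reading continued for 2.5 min at room temperature. Potency was fitted by four-parameter logistic.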

[9] = target: Metabotropic glutamate receptor 4 (Rattus norvegicus) (UniProt P31423); experiment: as §4, with “assay relative to control” for “assay”; type: cell-based; summary of the method: as §5
Metabotropic glutamate receptor 4 (Rattus norvegicus), sequence (P31423 whole entry): as above

[10] = Clearance in rat administered as iv cassette dose; type: ADME, organism-based; conditions: in vivo
Summary of the method: (§6)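 IV cassette in male Sprague-Dawley rats (~300 g, n = 1 per experiment), cannulated in carotid artery and jugular vein and acclimated about one week. Plasma clearance, Vss, t1/2 and MRT were derived.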

[11] = Half life in rat administered as iv cassette dose; type: ADME, organism-based; conditions: in vivo; summary of the method: as §6

EC50 [1] [µM]	%max [2] [%]	CLint scaled at 1 µM [3] [L/h/kg]	CLint scaled at 1 µM [4] [L/h/kg]	fraction unbound at 4 h [5]	fraction unbound at 4 h [6]	IC50 [7] [µM]	EC50 [8] [µM]	%max [9] [%]	clearance [10] [L/h/kg]	half-life [11] [h]	Fu ([5]; 4 h)	Fu ([6]; 4 h)	Compound
0.398	80												CC1CCN(C(=O)c2nsc3cc(Nc4n[nH]c5cccnc45)ccc23)CC1
0.074	51	1.48	16.6	0.006	0.016	22.1							CC(C)(C)Cc1nsc2cc(Nc3n[nH]c4cccnc34)cnc12
1.05	98												CC(C)(O)c1nsc2cc(Nc3n[nH]c4cccnc34)ccc12
0.117	92												CCCC(C)c1noc2cc(Nc3n[nH]c4cccnc34)ccc12 (stereo not given)
0.678	58.8	1.48	0.66	0.003	0.017	0.5	1.6	83.8	1.67	1.51			CC(F)(F)c1noc2cc(Nc3n[nH]c4cccnc34)ccc12
0.275	62	2.66	10.3	0.077	0.059								O=C(c1nsc2cc(Nc3n[nH]c4cccnc34)ccc12)N1CCOCC1
0.105	54	2.41	11.3	0.013	0.011	> 30	0.158	112					CC(C)(C)Cc1nsc2cc(Nc3n[nH]c4nccnc34)cnc12
0.331	92												O=C(c1nsc2cc(Nc3n[nH]c4cccnc34)ccc12)N1CCC(F)(F)C1
	79	0.948	1.26	0.042	0.039	21.7	0.166	98.9					CC(=O)N1CCC(c2nsc3cc(Nc4n[nH]c5cccnc45)ccc23)CC1
2.4	60												c1cnc2[nH]nc(Nc3ccc4c(C5CCCC5)noc4c3)c2c1
0.0759	91	0.888	1.91	0.062	0.058	< 0.1	0.0955	105					Cc1noc2ccc(Nc3n[nH]c4cccnc34)cc12
0.723	87.6	1.84	23.9	0.01	0.007	1.2	0.68	97.9	3.73	1.67			c1cnc2c(Nc3ccc4c(C5CCCC5)noc4c3)n[nH]c2c1
0.851	88	4.99	73.1	0.026	0.016	1.8							c1cnc2c(Nc3ccc4c(C5CCC5)noc4c3)n[nH]c2c1
0.324	44	3.6	13.7	0.013	0.034								CC1CN(C(=O)c2nsc3cc(Nc4n[nH]c5cccnc45)ccc23)CC(C)O1 (stereo not given)
0.813	53												CC(C)Cc1noc2cc(Nc3n[nH]c4cccnc34)ccc12
1.86	86												Cc1noc2cc(Nc3n[nH]c4cccnc34)ccc12
0.04	77	2.12	7.62	0.035	0.03								CCc1nsc2cc(Nc3n[nH]c4cccnc34)ccc12
0.324	64												CC(C)(C)c1nsc2cc(Nc3n[nH]c4cccnc34)ccc12
0.525	97												CCC(CC)c1noc2cc(Nc3n[nH]c4ncccc34)ccc12

EC50 [1] [µM]	%max [2] [%]	CLint scaled at 1 µM [3] [L/h/kg]	CLint scaled at 1 µM [4] [L/h/kg]	fraction unbound at 4 h [5]	fraction unbound at 4 h [6]	IC50 [7] [µM]	EC50 [8] [µM]	%max [9] [%]	clearance [10] [L/h/kg]	half-life [11] [h]	Fu ([5]; 4 h)	Fu ([6]; 4 h)	Compound
0.068	73	2.47	3.56	0.012	0.008	0.7							c1cnc2c(Nc3ccc4c(C5CC5)nsc4c3)n[nH]c2n1
	111												O=C(C1CC1)N1CCC(c2nsc3cc(Nc4n[nH]c5cccnc45)ccc23)CC1
	84	1.65	65.1			> 30					Nd(Unstable)	Nd(Unstable)	FC1(F)CCN(Cc2nsc3cc(Nc4n[nH]c5cccnc45)cnc23)CC1
1.3	68.9	0.438	5.21	0.016	0.022	1.1	0.542	84.8	2.59	1.33			CC(C)(C)Cc1noc2cc(Nc3n[nH]c4cccnc34)ccc12
> 10	54												CCc1noc2ccc(Nc3n[nH]c4ncccc34)cc12
0.081	76	1.73	10.6	0.009	0.014	0.4							c1cnc2c(Nc3ccc4c(C5CC5)nsc4c3)n[nH]c2c1
0.759	74												CC(C)(C)Cc1nsc2cc(Nc3n[nH]c4ncccc34)ccc12
0.129	92	5.05	29.3	0.009	0.019	1							CCC(CC)c1noc2cc(Nc3n[nH]c4cccnc34)ccc12
0.098	106												CCC(CC)c1noc2cc(Nc3n[nH]c4nccnc34)ccc12
0.269	70												CC(C)(C)Cc1nsc2cc(Nc3n[nH]c4cccnc34)ccc12
0.575	23												CC(C)c1noc2cc(Nc3n[nH]c4cccnc34)ccc12
0.102	57												CCc1nsc2cc(Nc3n[nH]c4ncccc34)ccc12
2.82	84												CC(C)(C)Cc1noc2cc(Nc3n[nH]c4ncccc34)ccc12
0.0229	70												Cc1noc2c(F)cc(Nc3n[nH]c4nccnc34)cc12
0.219	54	1.42	2.36	0.054	0.044	0.5	0.19	121					Cc1noc2ccc(Nc3n[nH]c4ncc(F)cc34)cc12
0.447	63												CC1CC(C)CN(C(=O)c2nsc3cc(Nc4n[nH]c5cccnc45)ccc23)C1 (stereo not given)
0.794	50												FC(F)(F)c1nsc2cc(Nc3n[nH]c4ncccc34)ccc12
1.35	72	4.19	12.2	0.027	0.037	< 0.1							CCc1noc2cc(Nc3n[nH]c4cccnc34)ccc12
0.708	102												c1cnc2c(Nc3ccc4c(C5CCC5)noc4c3)n[nH]c2n1
